Data published in ChEMBL document CHEMBL2417474, “Synthesis, antiproliferative and anti-inflammatory activities of some novel 6-aryl-2-(p-(methanesulfonyl)phenyl)-4,5-dihydropyridazi-3(2H)-ones” (Eur J Med Chem, 2013).

Legend:
Type in all cases: functional
NCI-H522 [1] = assay: Growth inhibition of human NCI-H522 cells assessed as cell growth at 10 uM after 48 hrs by sulforhodamine B assay; conditions: NCI-H522, 48 h, read-out: Activity
SK-MEL-5 = assay: Growth inhibition of human SK-MEL-5 cells assessed as cell growth at 10 uM after 48 hrs by sulforhodamine B assay; conditions: SK-MEL-5, 48 h, read-out: Activity
MDA-MB-468 = assay: Growth inhibition of human MDA-MB-468 cells assessed as cell growth at 10 uM after 48 hrs by sulforhodamine B assay; conditions: MDA-MB-468, 48 h, read-out: Activity
BT-549 = assay: Growth inhibition of human BT549 cells assessed as cell growth at 10 uM after 48 hrs by sulforhodamine B assay; conditions: BT-549, 48 h, read-out: Activity
NCI-H522 [2] = assay: Growth inhibition of human NCI-H522 cells after 48 hrs by sulforhodamine B assay; conditions: NCI-H522, 48 h
Summary of the method: (§1)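 NCI 60-cell-line panel. Cells were grown in medium with 5% fetal calf serum and 2 mM L-glutamine, then preincubated 24 h in plates. Compounds were added from DMSO at five 10-fold concentrations from 100 to 0.01 µM and left on cells continuously for 48 h. Cell growth was read by sulforhodamine B protein stain. GI50 is the concentration that halves net protein increase relative to control cells.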

MCF7 = assay: Growth inhibition of human MCF7 cells assessed as cell growth at 10 uM after 48 hrs by sulforhodamine B assay; conditions: MCF7, 48 h, read-out: Activity
HCT-116 = assay: Growth inhibition of human HCT116 cells assessed as cell growth at 10 uM after 48 hrs by sulforhodamine B assay; conditions: HCT-116, 48 h, read-out: Activity
OVCAR-8 [3] = assay: Growth inhibition of human OVCAR8 cells assessed as cell growth at 10 uM after 48 hrs by sulforhodamine B assay; conditions: OVCAR-8, 48 h, read-out: Activity
SF-268 = assay: Growth inhibition of human SF268 cells after 48 hrs by sulforhodamine B assay; conditions: SF-268, 48 h; summary of the method: as §1
[4] = Growth inhibition of human HCC2998 cells after 48 hrs by sulforhodamine B assay; conditions: HCC 2998, 48 h
Summary of the method: (§2)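 NCI 60-cell-line panel grown in RPMI-type medium with 5% fetal calf serum and 2 mM L-glutamine. Cells preincubated 24 h, then exposed continuously for 48 h to compound in DMSO at 10^-4 to 10^-8 M (five 10-fold levels). Growth read by SRB protein stain. GI50 is the concentration giving a 50% reduction in net protein increase relative to control cells.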

RPMI-8226 = assay: Growth inhibition of human RPMI8226 cells after 48 hrs by sulforhodamine B assay; conditions: RPMI-8226, 48 h; summary of the method: as §1
CAKI-1 = assay: Growth inhibition of human CAKI-1 cells after 48 hrs by sulforhodamine B assay; conditions: CAKI-1, 48 h; summary of the method: as §2
U-251 = assay: Growth inhibition of human U251 cells after 48 hrs by sulforhodamine B assay; conditions: U-251, 48 h
Summary of the method: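 NCI 60-line panel. Cells were grown in medium with 5% fetal calf serum and 2 mM L-glutamine and preincubated 24 h in plates. Compound in DMSO was added at 10^-4 to 10^-8 M (five 10-fold levels), with continuous exposure for 48 h. Growth was read by SRB protein staining. GI50 is the concentration giving 50% reduction in net protein increase versus control cells.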

OVCAR-3 = assay: Growth inhibition of human OVCAR3 cells assessed as cell growth at 10 uM after 48 hrs by sulforhodamine B assay; conditions: OVCAR-3, 48 h, read-out: Activity
A549 = assay: Growth inhibition of human A549/ATCC cells assessed as cell growth at 10 uM after 48 hrs by sulforhodamine B assay; conditions: A549, 48 h, read-out: Activity
SF-295 = assay: Growth inhibition of human SF295 cells after 48 hrs by sulforhodamine B assay; conditions: SF-295, 48 h; summary of the method: as §1
HT-29 [5] = assay: Growth inhibition of human HT-29 cells after 48 hrs by sulforhodamine B assay; conditions: HT-29, 48 h; summary of the method: as §2
SK-MEL-2 = assay: Growth inhibition of human SK-MEL-2 cells assessed as cell growth at 10 uM after 48 hrs by sulforhodamine B assay; conditions: SK-MEL-2, 48 h, read-out: Activity
OVCAR-8 [6] = assay: Growth inhibition of human OVCAR8 cells after 48 hrs by sulforhodamine B assay; conditions: OVCAR-8, 48 h; summary of the method: as §1
MDA-MB-231 = assay: Growth inhibition of human MDA-MB-231 cells assessed as cell growth at 10 uM after 48 hrs by sulforhodamine B assay; conditions: MDA-MB-231, 48 h, read-out: Activity
NCI-H226 = assay: Growth inhibition of human NCI-H226 cells after 48 hrs by sulforhodamine B assay; conditions: NCI-H226, 48 h; summary of the method: as §1
MDA-MB-435 = assay: Growth inhibition of human MDA-MB-435 cells after 48 hrs by sulforhodamine B assay; conditions: MDA-MB-435, 48 h; summary of the method: as §1
786-0 = assay: Growth inhibition of human 786-0 cells after 48 hrs by sulforhodamine B assay; conditions: 786-0, 48 h; summary of the method: as §2
SR = assay: Growth inhibition of human SR cells assessed as cell growth at 10 uM after 48 hrs by sulforhodamine B assay; conditions: read-out: Activity
Summary of the method: (§3)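 Single-dose NCI screen. Tumor lines were cultured in medium with 5% fetal calf serum and 2 mM L-glutamine, preincubated 24 h, then given compound in DMSO. After 48 h continuous exposure, cell growth was estimated by sulforhodamine B protein assay.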

SW-620 = assay: Growth inhibition of human SW620 cells assessed as cell growth at 10 uM after 48 hrs by sulforhodamine B assay; conditions: SW-620, 48 h, read-out: Activity; summary of the method: as §3
SF-539 = assay: Growth inhibition of human SF539 cells assessed as cell growth at 10 uM after 48 hrs by sulforhodamine B assay; conditions: SF-539, 48 h, read-out: Activity
KM12 = assay: Growth inhibition of human KM12 cells assessed as cell growth at 10 uM after 48 hrs by sulforhodamine B assay; conditions: KM12, 48 h, read-out: Activity
HT-29 [7] = assay: Growth inhibition of human HT-29 cells assessed as cell growth at 10 uM after 48 hrs by sulforhodamine B assay; conditions: HT-29, 48 h, read-out: Activity
K562 = assay: Growth inhibition of human K562 cells assessed as cell growth at 10 uM after 48 hrs by sulforhodamine B assay; conditions: K562, 48 h, read-out: Activity
[8] = read-out: LC50 (the source's name)

In the case of `Cc1ccc(C2=NN(c3ccc(S(C)(=O)=O)cc3)C(=O)CC2)cc1`, the growth at 10 µM (NCI-H522 [1]) is reported as 12.8%, the growth at 10 µM (SK-MEL-5) is reported as 13.9% and the growth at 10 µM (MDA-MB-468) is reported as 23.9%. The growth at 10 µM (BT-549) was 11.3%, the GI50 (NCI-H522 [2]) was 220 nM and the LC50 (concentration killing 50% of starting cells) (NCI-H522 [2]) was > 100000 nM. The TGI (NCI-H522 [2]) was 1000 nM, the growth at 10 µM (MCF7) was 16.2% and the growth at 10 µM (HCT-116) was 17.7%. The growth at 10 µM (OVCAR-8 [3]) was 31.8%, the GI50 (SF-268) was 2940 nM and the TGI (SF-268) was > 100000 nM. For the same compound, the CC50 (SF-268; [8]) was > 100000 nM, the GI50 [4] was 2750 nM and the TGI [4] was > 100000 nM. The CC50 [4, 8] was > 100000 nM, the GI50 (RPMI-8226) was 2780 nM and the TGI (RPMI-8226) was > 100000 nM. For the same compound, the CC50 (RPMI-8226; [8]) was > 100000 nM, the GI50 (CAKI-1) was 290 nM and the LC50 (lethal concentration, 50% cell kill) (CAKI-1) was > 100000 nM. For the same compound, the GI50 (U-251) was 450 nM, the TGI (U-251) was > 100000 nM and the CC50 (U-251; [8]) was > 100000 nM. It also gave a growth at 10 µM (OVCAR-3) of -14.7%, a growth at 10 µM (A549) of 36.6% and a GI50 (SF-295) of 400 nM. The LC50 (concentration killing 50% of cells present at start) (SF-295) was > 100000 nM, the TGI (SF-295) was 5360 nM and the GI50 (HT-29 [5]) was 330 nM. For the same compound, the LC50 (50% lethal concentration) (HT-29 [5]) was > 100000 nM, the TGI (HT-29 [5]) was 10000 nM and the growth at 10 µM (SK-MEL-2) was 6.35%. For the same compound, the GI50 (OVCAR-8 [6]) was 740 nM, the LC50 (OVCAR-8 [6]) was > 100000 nM and the TGI (OVCAR-8 [6]) was > 100000 nM. For the same compound, the growth at 10 µM (MDA-MB-231) was 47.8%, the GI50 (NCI-H226) was 430 nM and the TGI (NCI-H226) was > 100000 nM. For the same compound, the CC50 (NCI-H226; [8]) was > 100000 nM, the GI50 (MDA-MB-435) was 120 nM and the LC50 (concentration killing 50% of starting cells) (MDA-MB-435) was > 100000 nM. For the same compound, the TGI (MDA-MB-435) was 390 nM, the GI50 (786-0) was 5780 nM and the LC50 (786-0) was > 100000 nM. The TGI (786-0) was > 100000 nM, the growth at 10 µM (SR) was 4.47% and the growth at 10 µM (SW-620) was 8.58%. For the same compound, the growth at 10 µM (SF-539) was -7.93%, the growth at 10 µM (KM12) was 35% and the growth at 10 µM (HT-29 [7]) was 11.1%. The growth at 10 µM (K562) was 11.7%.
